Tested on: MS2 coat protein
Assay: apparent Kd, MS2 coat protein; higher = weaker binding; RNA-MaP array; FMN 200 µM where present
How it was run: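 In 100 mM Tris-HCl pH 7.5, 80 mM KCl, 4 mM MgCl2, BSA, DTT, yeast tRNA and Tween-20, SNAP-549-labelled MS2 coat protein was titrated from 0.7 or 1.5 nM, doubling to 3 µM, over designs transcribed by stalled E. coli RNA polymerase on Illumina sequencing-chip clusters. This was done first without ligand, then with ligand held constant. After green signal was normalised to red-channel RNA signal and control-cluster median Fmax, the apparent Kd was taken as the median of filtered per-cluster binding-curve fits.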

[1] = designed as: OFF switch for flavin mononucleotide, no ligand
[2] = ligand present: flavin mononucleotide, designed as: OFF switch for flavin mononucleotide
[3] = designed as: ON switch for flavin mononucleotide, no ligand
[4] = ligand present: flavin mononucleotide, designed as: ON switch for flavin mononucleotide

GCCAGGAUGUAAGGAUAUGCUGAGGAUAACUCAGCAGAAGGUACAUGAGGAUCACCCAUGUAAUCCAAUAAUAAAUAACCUGGC
apparent Kd [1]: 11.8 nM | apparent Kd [2]: 23.8 nM

GCCAGGCAUGUAGGAUAUCCAUUGCGUCGCGAUGGAGAAGGGCAACACACAUGAGGAUCACCCAUGUGGUCACCCAUGUCGUGU
apparent Kd [1]: 217 nM | apparent Kd [2]: 225 nM

GCCAGGGAUUCAGGAUAUAUUAGCCGAGGCCGAGUAGAAGGGAAAUCCUGACAUGAGGAUCACCCAUGUCGACCCGCCUUCCUC
apparent Kd [3]: 20.5 nM | apparent Kd [4]: 21.1 nM

GCCAUCACAUGAGGAUAUGCUCCCGUUUCGGGAGCAGAAGGCAUGUCAUAAGACAUGAGGAUCACCCAUGUAGUUAAGAUGGCA
apparent Kd [3]: 375 nM | apparent Kd [4]: 13.3 nM

GCCAUCACAUGAGGAUAUGCUCCCGUUUCGGGAGCAGAAGGCGUGUCAUUAGACAUGAGGAUCACCCAUGUAGUUAAGAUGGCA
apparent Kd [3]: 667 nM | apparent Kd [4]: 22.8 nM

GCCAUCAUAUGAGGAUAUGACACCGAAACGGUGUCAGAAGGCAUGUCGAUAGACAUGAGGAUCACCCAUGUAUUAAUGAUGGCA
apparent Kd [3]: 1090 nM | apparent Kd [4]: 95.1 nM

GCCAUCGCAUGAGGAUAUGCUCCGGUUUCCGGAGCAGAAGGCAUGUAAUAAAACAUGAGGAUCACCCAUGUAGUUAAGAUGGCA
apparent Kd [3]: 7.94 nM | apparent Kd [4]: 6 nM

GCCAUCGCAUGAGGAUAUGGCACCGUUGCGGUGCCAGAAGGCAUGUCAAAUGACAUGAGGAUCACCCAUGUAGUUAAGAUGGCA
apparent Kd [3]: 218 nM | apparent Kd [4]: 13.8 nM

GCCAUCGCGUGAGGAUAUGCUCCGGUUUCCGGAGCAGAAGGCAUGUCAUAAGACAUGAGGAUCACCCAUGUAGUCAAGAUGGCA
apparent Kd [3]: 270 nM | apparent Kd [4]: 11.4 nM

GCCAUCGUAUGAGGAUAUGGCACCGAAACGGUGCCAGAAGGCAUGUCAAUCGACAUGAGGAUCACCCAUGUGUUAUCGAUGGCA
apparent Kd [3]: 305 nM | apparent Kd [4]: 25.1 nM

GCCAUCGUAUGAGGAUAUGGCACCGAAACGGUGCCAGAAGGCAUGUCGAUAGACAUGAGGAUCACCCAUGUAUUAACGAUGGCA
apparent Kd [3]: 1120 nM | apparent Kd [4]: 117 nM

GCCAUCGUAUGAGGAUAUGGCGCCGAAACGGUGCCAGAAGGCAUGUCAAUAGACAUGAGGAUCACCCAUGUGUUAUCGAUGGCA
apparent Kd [3]: 134 nM | apparent Kd [4]: 11.9 nM

GCCAUCUCAUGAGGAUAUGCUCCUGUUUCGGGAGCAGAAGGCAUGUCAUAAGACAUGAGGAUCACCCAUGUAGUUAAGAUGGCA
apparent Kd [3]: 256 nM | apparent Kd [4]: 11.3 nM

GCCCGCCUAGCAGGAUAUACAGGUUGGCGGACAUGAGGAUCACCCAUGUAAGGCUACAUACACUUGUAGAAGGGUUGGGUGUCC
apparent Kd [3]: 93.4 nM | apparent Kd [4]: 33.7 nM

GCCGAAAAUGUGAGGAUAUACCUAUGGAAACAUAGGUAGAAGGCACAUGAGGAUCACCCAUGUGUCCAAACGGC
apparent Kd [1]: 19.9 nM | apparent Kd [2]: 64.6 nM

GCCGAAAGUGUGAGGAUAUACCUAUGGAUACAUAGGUAGAAGGCACAUGAGGAUCACCCAUGUCCAAUAACGGC
apparent Kd [1]: 205 nM | apparent Kd [2]: 647 nM

GCCGCCCGAUCUGGCUUUUGGGCUAGAAGGGCAUAUGUGGUCCAGGACAUGAGGAUCACCCAUGUGCAGGAUAUAGCCCACCAC
apparent Kd [1]: 13.7 nM | apparent Kd [2]: 24.1 nM

GCCGGAUUUGUGAGGAUAUACCUAUGGAUACAUAGGUAGAAGGCACAUGAGGAUCACCCAUGUUCCUCACCGGC
apparent Kd [1]: 33 nM | apparent Kd [2]: 288 nM

GCCGGUUCCCUAGGAUAUGUACAUGAGGAUCACCCAUGUGCCUCUAGAGCCGGAACAGGGCAUGUACAGAAGGAGGGUCGACCC
apparent Kd [2]: 8.03 nM

GCCGUGAUAGCAGGAUAUGCUCCGGUUGCUCAUACAUGAGGAUCACCCAUGUCACGUGCGGUGGUGCAGAAGGGUUGAAGCGAA
apparent Kd [3]: 748 nM | apparent Kd [4]: 219 nM

GCCUAACAUGAGGAUCACCCAUGUCGUGGGUUGUUAGGAUAUGGACCGCAAAACGCGGUACCAGAAGGAAUAGAAA
apparent Kd [3]: 555 nM | apparent Kd [4]: 297 nM

GCCUCACAUGAGGAUCACCCAUGUCAGGAUAUAGGAGGCGAUAGAAAUCCUACCGCCGCUAGAAGGGACUGGCA
apparent Kd [1]: 39.8 nM | apparent Kd [2]: 91.2 nM

GCCUCAUAGUAGAAGGGACUUCGGCUGUUAAGCAUCAUCUCCAUUUCACAUGAGGAUCACCCAUGUCAGGAUAUACUAAGAGGC
apparent Kd [1]: 10.3 nM | apparent Kd [2]: 24.9 nM

GCCUGCUGGCGAGGAUAUUCUGUGCGGUUCCGGCUCGUGUCUGUUACAUGAGGAUCACCCAUGUGGGAGAAGGUGUCUGCGGCC
apparent Kd [1]: 7.66 nM | apparent Kd [2]: 8.34 nM

GCCUUACCGGUCAGGAUAUACACCCGUCACUCCUUGUAGAAGGGACAUGAGGAUCACCCAUGUACAUUACAUUG
apparent Kd [1]: 31.1 nM | apparent Kd [2]: 29.2 nM

GCCUUACCGGUCAGGAUAUACAUUUGUCACUCCUUGUAGAAGGGACAUGAGGAUCACCCAUGUACAUUACAUUC
apparent Kd [1]: 29 nM | apparent Kd [2]: 28.6 nM

GCCUUAUCCGUCAGGAUAUACAGUUGUUAGUUGUUGUAGAAGGGACAUGAGGAUCACCCAUGUACAUUACAUUG
apparent Kd [1]: 21.2 nM | apparent Kd [2]: 22.6 nM
